# From PubChem BioAssay
# Only a selection was taken, and hits are over-represented in it overall.
# Fibroblast inh: blocks proliferation of human lung fibroblasts; 85,000 compounds, 1.1% hits; viability, % at 10 µM; LL 47 human lung fibroblast viability, ATP luminescence; hits give low values;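 active = viability at or below 50% in the single dose screen; inactive = viability above 50%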;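 note: compound exposure lasted 72 h before the ATP readout; 100% = median luminescence of untreated cell-only wells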
#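 Material: human LL 47 lung fibroblast cells; quantity: 1,150 cells/well; medium: IMEM plus 15% FBS; doses: 0.1% DMSO in all compound wells; timing: overnight attachment after seeding, then 72 h compound exposure at 37 °C; detection: CellTiter-Glo luminescence; measure: % viability of median cell-only signal; controls: cell-only wells, no compound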
# H69AR growth 86K: blocks growth of human H69AR lung tumor cells | H69AR lung tumor viability, ATP luminescence, 72 h; hits give low values | viability, % at 10 µM | 85,000 compounds, 6% hits | AID 598;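 active = viability at or below 40%; inactive = viability above 40%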;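 note: multidrug resistant small cell line overexpressing MRP-1 efflux transporter; 100% = mean luminescence of untreated control wells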
# HCT116 PTEN-null: suppresses growth of cells with PTEN deletion. HCT116 PTEN-null viability, CellTiter-Glo, 60 h; hits give low values. viability, % at 10 µM. 140,000 compounds, 1.2% hits;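 active = viability at or below a set limit, 4 SD under the median of all tested compounds, cut at about 3.7% in these data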;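 note: PTEN knockout HCT116 line with beta catenin targeted HCT116 as companion control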
# HUVEC inhibit: human endothelial cell proliferation inhibition; 86,000 compounds, 1.1% hits; HUVEC proliferation, CellTiter-Glo luminescence, 72 h; hits give low values; viability, % at 10 µM (by protocol);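 active = viability at or below 30%; inactive = viability above 30%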;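 note: 100% = median luminescence of DMSO-only cell control wells on each plate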
# Pyk2 oligo antag: blocks oligomerization of human Pyk2 in cells; Q14289; z-score (the deposit names both 25 µM and 10 µM); 99,000 compounds, 0.83% hits; Q293 cells, Pyk2 FERM NanoBiT luminescence; hits give low values;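 active = Z-score of -3 or lower, scaled per plate to the spread of control and sample wells; inactive = z-score above -3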;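 note: negative z-score means lost luminescence so less FERM oligomerization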
# Target sequence (Q14289 whole entry, looked up): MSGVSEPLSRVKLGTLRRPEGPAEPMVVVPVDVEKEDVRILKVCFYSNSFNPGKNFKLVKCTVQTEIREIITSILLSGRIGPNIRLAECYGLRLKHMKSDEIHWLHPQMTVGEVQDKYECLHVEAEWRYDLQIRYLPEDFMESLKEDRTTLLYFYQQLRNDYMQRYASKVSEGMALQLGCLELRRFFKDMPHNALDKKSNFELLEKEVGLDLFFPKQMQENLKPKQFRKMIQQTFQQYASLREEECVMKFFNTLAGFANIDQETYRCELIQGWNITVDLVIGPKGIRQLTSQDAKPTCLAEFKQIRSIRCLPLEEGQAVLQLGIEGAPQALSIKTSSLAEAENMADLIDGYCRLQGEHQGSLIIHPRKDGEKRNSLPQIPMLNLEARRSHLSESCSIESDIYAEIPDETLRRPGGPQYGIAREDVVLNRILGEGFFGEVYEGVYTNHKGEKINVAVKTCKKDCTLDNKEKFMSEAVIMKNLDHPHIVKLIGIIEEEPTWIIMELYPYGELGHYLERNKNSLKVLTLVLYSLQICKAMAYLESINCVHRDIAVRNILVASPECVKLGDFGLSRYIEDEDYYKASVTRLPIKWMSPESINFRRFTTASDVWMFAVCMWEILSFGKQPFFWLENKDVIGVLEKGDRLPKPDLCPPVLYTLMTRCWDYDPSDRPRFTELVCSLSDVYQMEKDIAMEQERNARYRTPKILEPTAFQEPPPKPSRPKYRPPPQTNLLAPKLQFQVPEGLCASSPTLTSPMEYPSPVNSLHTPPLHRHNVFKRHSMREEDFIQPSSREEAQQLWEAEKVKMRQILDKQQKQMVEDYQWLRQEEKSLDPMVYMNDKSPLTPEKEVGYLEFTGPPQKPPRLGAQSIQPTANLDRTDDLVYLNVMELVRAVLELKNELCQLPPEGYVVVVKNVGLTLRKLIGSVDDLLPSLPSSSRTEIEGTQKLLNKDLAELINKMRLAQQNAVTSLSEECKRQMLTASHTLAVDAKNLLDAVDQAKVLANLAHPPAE
# HCT116 bCat-KO: beta-catenin-lacking colon tumor cell growth suppression | HCT116 beta-catenin knockout viability, CellTiter-Glo, 60 h; hits give low values | viability, % at 10 µM | 140,000 compounds, 1.5% hits;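 active = viability at or under a set limit, the compound median less 4 SD, cut at about 6% in these data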;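 note: 0% = Hyamine 1622 control at 20 µM and 100% = untreated cell control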
# Active calls of the source: *; x = not tested or not shown.
SMILES,Fibroblast inh,H69AR growth 86K,HCT116 PTEN-null,HUVEC inhibit,Pyk2 oligo antag,HCT116 bCat-KO
CC1CCCN(C(=S)NCc2ccccc2)C1 (configuration not stated),x,x,100,x,x,94
O=C(Nc1ccccc1)Nc1ccc(C(=O)N2CCOCC2)cc1,101,78,70,80,-0.54,85
COC(=O)c1ccc2c(c1)N(Cc1nc(-c3ccc(Cl)cc3)oc1C)C(=O)C1CCCN21 (configuration not stated),96,15*,x,87,x,x
Cc1ccc2nc(-c3ccc(NC(=O)c4ccco4)cc3)[nH]c2c1,101,51,91,63,-1.5,94
O=[N+]([O-])/C=C/c1cn(Cc2ccc(F)cc2)c2ccccc12,x,x,1.4*,x,-2.1,1.9*
O=C(Nc1nccs1)c1cc2sccc2n1Cc1ccc(Cl)cc1,x,x,75,x,x,52
CC1(C)CC(=O)C(C(C#Cc2ccccc2)C2=C(O)CC(C)(C)CC2=O)=C(O)C1,83,29*,93,82,-0.44,80
Cc1cc(C)n(S(=O)(=O)/C=C/c2ccccc2)n1,26*,1.1*,89,76,0.45,94
COc1ccccc1N1CCN(C(=O)c2cc(-c3ccc(C)cc3)on2)CC1,105,96,87,106,-2.4,85
CCCC1=[N+](CC(=O)c2ccc(C)cc2)CCn2cccc21,x,x,77,x,x,82
COC(=O)Cc1c(O)ccn(Cc2cccc3ccccc23)c1=O,x,x,100,x,-0.71,95
Cc1nc2c(c(=O)n1CC1CCCO1)c1nc3ccccc3nc1n2Cc1ccc2c(c1)OCO2 (configuration not stated),81,40*,x,53,x,x
Cc1ccc(-c2n[nH]c3c2CCC3)cc1,99,97,92,94,-0.61,82
COc1ccc(OCCNC(=O)c2ccccc2OCC(=O)N2CCCCC2)cc1,92,31*,75,86,-0.02,79
O=C(O)CCSc1nnc(SCC(=O)NCC(F)(F)F)s1,x,x,99,x,x,92
C=CCn1c(=O)[nH]c2cc(C(=O)N3CCN(c4ccc(C(C)=O)cc4)CC3)ccc2c1=O,93,82,84,86,0.28,77
O=C(CC1N=C2c3ccccc3N=C(SCc3ccc(F)cc3)N2C1=O)NCc1ccco1 (configuration not stated),93,38*,77,64,-0.66,79
O=C1c2cccc(Cl)c2C(=O)c2c1cccc2N1CCCC1,x,x,x,x,-1.4,x
CCOC(=O)C(NC(=O)CCC(=O)Nc1ccc(S(N)(=O)=O)cc1)C(O)c1ccccc1 (configuration not stated),x,32*,96,99,x,96
CCN1CCN(c2cc(C)c3cc(NC(=O)c4ccncc4)ccc3n2)CC1,96,99,75,94,x,77
c1ccc(CSc2nnc(-c3c[nH]c4ccccc34)o2)cc1,106,97,63,27*,-2,72
Cc1cc(/C=N/n2cnnc2)c(C)n1-c1ccc(OCc2ccc(Cl)cc2)cc1,82,5.8*,6,64,0.28,5.3*
CCOC(=O)Cc1csc(NC(=O)NC2(C(F)(F)F)Oc3ccc(Cl)cc3O2)n1 (configuration not stated),x,x,75,x,0.01,82
COc1ccc(OCC(=O)N2CCN(C(=O)COc3ccc(Br)cc3)CC2)cc1,100,28*,81,82,0.69,85
CCOC(=O)N1CCN(C(=O)c2ccc3c(=O)n(CCC4=CCCCC4)c(=S)[nH]c3c2)CC1,91,43,48,78,0.27,62
SMILES,Fibroblast inh,H69AR growth 86K,HCT116 PTEN-null,HUVEC inhibit,Pyk2 oligo antag,HCT116 bCat-KO
CC1CC2=C(C(=O)O1)C(c1ccc(Cl)cc1)Nc1ccccc1N2 (configuration not stated),x,x,78,x,x,87
Cc1cc2nc(NC3=NCN(Cc4ccc5c(c4)OCO5)CN3)nc(C)c2cc1C,49*,23*,x,33,x,x
CCOC(=O)CSC1=C(C#N)C(c2ccccc2OCC)C(C#N)C(=O)N1 (configuration not stated),93,27*,91,70,1.3,95
CCn1c(=O)c2c3c(sc2n2c(SCc4ccc(F)cc4)nnc12)CCCC3,81,16*,x,66,x,x
O=C(CSc1nnc(-c2ccc(O)cc2)n1Cc1ccco1)c1cccs1,104,72,61,97,-1.1,62
COc1ccc(NC(=O)CSc2nc(-c3ccncc3)nn2CC(=O)N2CCCC2)cc1,88,72,102,85,0.47,98
Cc1ccccc1N=C(NOCc1ccc(Cl)cc1Cl)c1nonc1N,79,9.2*,65,86,-1.8,69
COCc1cc(CN2CCN(C)CC2)c(O)c2ncccc12,87,25*,81,90,-0.19,69
CCc1cc[n+](-c2nc3ccccc3nc2[N-]S(=O)(=O)c2ccc(Br)s2)cc1,x,x,92,x,x,91
CCn1nc(C(=O)N[C@@H](CCSC)c2nc3ccccc3[nH]2)c2ccccc2c1=O,100,73,87,96,-0.21,100
O=C(c1c(O)c2ccccc2oc1=O)C1CCCCC1,90,54,97,83,0.67,96
CC(Oc1cc(-c2ccccc2)cc2ccccc12)C(=O)N1CCOCC1 (configuration not stated),94,36*,78,80,-2.8,90
Cc1ccc(CN(C(=O)c2cc(=O)c3cc(Cl)c(C)cc3o2)C2CCS(=O)(=O)C2)cc1 (configuration not stated),82,26*,66,78,0.29,68
O=c1c(Cl)nc2cc(Cl)ccc2n1CCNc1ncc(C(F)(F)F)cc1Cl,x,x,1.2*,x,0.71,1.4*
C/C(Cl)=C/Cn1c(SCc2ccc(Cl)cc2)nc2c1c(=O)[nH]c(=O)n2C,101,50,86,93,0.55,92
O=C(Nc1nc(COc2ccccc2)cs1)C12CC3CC(CC(C3)C1)C2,87,39*,30,56,-0.99,39
CCOC(=O)c1c(NC(=O)COc2ncnc3sccc23)sc2c1CCC2,81,55,90,20*,0.02,84
Cc1ccc(-c2[nH]nc(N)c2N=Nc2ccccc2C)cc1,x,x,5,x,-1.7,3.1*
O=C1/C(=C/c2cccnc2)CCC/C1=C\c1cccnc1,x,x,1.1*,x,x,1.9*
CCCCOc1ccc(C(=O)OC2CC(C)N(C)CC2C)cc1 (configuration not stated),88,63,63,15*,-0.12,54
C=CC(C)(C)c1cc2cc3ccoc3cc2oc1=O,x,x,87,x,x,92
CCOC(=O)c1[nH]c2ccc(OC)cc2c1NC(=O)c1ccc2c(c1)OCO2,97,69,79,90,-0.89,87
CCOC(=O)c1sc(NC(=O)COC(=O)C(CCSC)NC(C)=O)nc1C (configuration not stated),x,x,91,x,x,89
